Assay results reported in ChEMBL document CHEMBL4043178, “Synthesis and evaluation of analogs of 5'-(((Z)-4-amino-2-butenyl)methylamino)-5'-deoxyadenosine (MDL 73811, or AbeAdo) - An inhibitor of S-adenosylmethionine decarboxylase with antitrypanosomal activity” (Bioorg Med Chem, 2017).

What was measured:
[1] = Inhibition of Trypanosoma brucei AdoMetDC pre-incubated for 30 mins before AdoMet substrate addition by RapidFire-mass spectrometry
[2] = (§1) Half life in human pooled liver microsomes at 1 uM in presence of NADPH by LC/MS/MS method; format: ADME, microsome; conditions: pooled liver microsomes
Trypanosoma brucei [3] = assay: Antitrypanosomal activity against Trypanosoma brucei Lister 427 bloodstream forms assessed as inhibition of parasite growth at 25 uM incubated for 48 hrs by ATP-bioluminescence cell viability assay; format: functional; conditions: Lister 427, 48 h, read-out: GI
How it was run: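 Bloodstream-form Lister 427 cells grown in HMI-19, seeded at 3000 cells/mL; compound added as 100-fold intermediate dilution, final DMSO 0.1%. After 48 h culture, viability read by CellTiter-Glo ATP-bioluminescence. Tested 0.0038–25 µM in 3-fold steps, triplicate; no-cell and DMSO-only controls (0% and 100% viability) per plate; value is percent inhibition at 25 µM.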

[4] = (§2) Half life in mouse pooled liver microsomes at 1 uM in presence of NADPH by LC/MS/MS method; format: ADME, microsome; conditions: pooled liver microsomes
[5] = tested on: Trypanosoma brucei brucei; assay: Antitrypanosomal activity against Trypanosoma brucei brucei; format: functional
[6] = Inhibition of His-tagged Trypanosoma brucei AdoMetDC expressed in Escherichia coli pre-incubated for 30 mins before AdoMet substrate addition
Liver [7] = assay: as §1; format: ADME, microsome; conditions: microsomes, 1 µM
Trypanosoma brucei [8] = assay: Antitrypanosomal activity against Trypanosoma brucei Lister 427 bloodstream forms assessed as inhibition of parasite growth incubated for 48 hrs by ATP-bioluminescence cell viability assay; format: functional; conditions: Lister 427, 48 h
Liver [9] = assay: as §2; format: ADME, microsome; conditions: microsomes, 1 µM
[10] = Inhibition of Trypanosoma brucei AdoMetDC without pre-incubation for 30 mins before AdoMet substrate addition by RapidFire-mass spectrometry
Trypanosoma brucei [11] = assay: Inhibition of Trypanosoma brucei AdoMetDC at 50 uM pre-incubated for 30 mins before AdoMet substrate addition by RapidFire-mass spectrometry
How it was run: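 Purified T. brucei AdoMetDC/prozyme complex, 50 nM in the enzyme solution, pre-incubated 30 min with compound in DMSO before adding the substrate solution (80 µM AdoMet); Hepes pH 7.7, NaCl, 5 mM putrescine. Reaction 20 min, quenched with 1 M HCl; substrate and product quantified by RapidFire-MS.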

MDCK-MDR1 = assay: Apparent permeability in MDCK2-MDR1 cells at 3 uM incubated for 1 hr in absence of P-glycoprotein inhibitor GF120918 by LC/MS/MS method; format: ADME, cell-based, Canis lupus familiaris; conditions: dog, mdck-mdr1, 1 h
Trypanosoma brucei [12] = assay: Inhibition of Trypanosoma brucei AdoMetDC at 50 uM without pre-incubation for 30 mins before AdoMet substrate addition by RapidFire-mass spectrometry
How it was run: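 Inhibition without pre-incubation: substrate solution (80 µM AdoMet) added to compound before the enzyme solution (50 nM purified T. brucei AdoMetDC/prozyme); buffer Hepes pH 7.7 with 5 mM putrescine. Reaction ran 20 min, stopped with 1 M HCl, then analysed by RapidFire-MS.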

half-life at 1 µM [2] [min]	half-life at 1 µM [4] [min]	EC50 [5] [µM]	IC50 [6] [µM]	t1/2 (Liver [7]) [h]	EC50 (Trypanosoma brucei [8]) [µM]	t1/2 (Liver [9]) [h]	inhibition (Trypanosoma brucei [11]) [%]	Papp (MDCK-MDR1) [×10⁻⁶ cm/s]	inhibition (Trypanosoma brucei [12]) [%]	Compound	IC50 [1] [µM]	inhibition of growth at 25 µM (Trypanosoma brucei [3]) [%]	IC50 [10] [µM]
≤ 2.5	≤ 2.5									CC(=O)Oc1cc(C)cc(C)c1C(C)(C)CC(=O)NC/C=C\CN(C)C[C@H]1O[C@@H](n2cnc3c(N)ncnc32)[C@@H]2OC(C)(C)O[C@@H]21	> 50	44	
		0.0018	0.021	> 1.5	0.0018	> 1.5				Cc1nc2c(N)ncnc2n1[C@@H]1O[C@H](CN(C)C/C=C\CN)[C@@H](O)[C@H]1O	0.021		0.23
				> 1.5	> 25	0.11				CC(=O)NC/C=C\CN(C)C[C@H]1O[C@@H](n2cnc3c(N)ncnc32)[C@H](OC(C)=O)[C@@H]1OC(C)=O	> 50		> 50
				1.25	> 25	0.0767				CCC(=O)NC/C=C\CN(C)C[C@H]1O[C@@H](n2cnc3c(N)ncnc32)[C@H](OC(C)=O)[C@@H]1OC(C)=O	> 50		> 50
				> 1.5	> 25	> 1.5	36			NC/C=C\CN(CCF)C[C@H]1O[C@@H](n2cnc3c(N)ncnc32)[C@H](O)[C@@H]1O			> 50
				> 1.5	> 3	> 1.5				Cc1nc2c(N)ncnc2n1[C@@H]1O[C@H](CN(C/C=C\CN)C2CC2)[C@@H](O)[C@H]1O	> 50		> 50
				> 1.5	> 25	> 1.5				Cc1nc2c(N)ncnc2n1[C@@H]1O[C@H](CN(C/C=C\CN)CCO)[C@H]2OC(C)(C)O[C@H]21	> 50		> 50
				> 1.5		> 1.5				Cc1nc2c(N)ncnc2n1[C@@H]1O[C@H](CN(C)C/C=C\CNC(=O)OC(C)C)[C@@H](O)[C@H]1O	> 50	35	> 50
				> 1.5	0.37	> 1.5				CNc1ncnc2c1ncn2[C@@H]1O[C@H](CN(C)C/C=C\CN)[C@@H](O)[C@H]1O	0.17		14
				> 1.5	> 3	> 1.5				Cc1nc2c(N)ncnc2n1[C@@H]1O[C@H](CN(C/C=C\CN)C2CC2)[C@H]2OC(C)(C)O[C@H]21	> 50		> 50
				0.162	0.16	0.1		1		CCCCCCCCC(=O)Nc1ncnc2c1ncn2[C@@H]1O[C@H](CN(C)C/C=C\CN)[C@H]2OC(C)(C)O[C@H]21	0.85		48
				< 0.0417	3	< 0.0417		31.2		Cc1nc2c(N)ncnc2n1[C@@H]1O[C@H](CN(C/C=C\CNC(=O)OC(C)(C)C)C2CC2)[C@H]2OC(C)(C)O[C@H]21	42		> 50
				> 1.5	> 25	0.983				CN(C/C=C\CN)C[C@H]1O[C@@H](n2cnc3cncnc32)[C@@H]2OC(C)(C)O[C@@H]21	> 50		> 50
		0.01	0.041	> 1.5	0.01	> 1.5				CN(C/C=C\CN)C[C@H]1O[C@@H](n2cnc3c(N)ncnc32)[C@H](O)[C@@H]1O	0.041		2.4
				0.4	2.6	0.217	39		17	Cc1nc2c(N)ncnc2n1[C@@H]1O[C@H](CN(C)C/C=C\CNC(=O)OCc2ccccc2)[C@@H](O)[C@H]1O			
				> 1.5	> 25	> 1.5				CC(=O)NC/C=C\CN(C)C[C@H]1O[C@@H](n2cnc3c(N)ncnc32)[C@H](O)[C@@H]1O	18		13
				> 1.5	2.5	> 1.5				CC(C)Nc1ncnc2c1ncn2[C@@H]1O[C@H](CN(C)C/C=C\CN)[C@@H](O)[C@H]1O	0.11		7.1
				> 1.5		> 1.5				CNc1ncnc2c1ncn2[C@@H]1O[C@H](CN(C)C/C=C\CN)[C@H]2OC(C)(C)O[C@H]21	12	37	> 50
				> 1.5	0.42	> 1.5			22	CN(C/C=C\CN)C[C@H]1O[C@@H](n2cnc3c(N)ncnc32)[C@@H]2OC(C)(C)O[C@@H]21	3		
				0.85	> 25	0.05				CCCC(=O)NC/C=C\CN(C)C[C@H]1O[C@@H](n2cnc3c(N)ncnc32)[C@H](OC(C)=O)[C@@H]1OC(C)=O	> 50		> 50
				> 1.5	0.36	> 1.5			33	CCOc1ncnc2c1ncn2[C@@H]1O[C@H](CN(C)C/C=C\CN)[C@@H](O)[C@H]1O	0.6		
				> 1.5	> 25	> 1.5				CCCC(=O)NC/C=C\CN(C)C[C@H]1O[C@@H](n2cnc3c(N)ncnc32)[C@H](O)[C@@H]1O	> 50		> 50
				> 1.5	10	> 1.5			37	CN(C/C=C\CN)C[C@H]1O[C@@H](n2cnc3c(N(C)C)ncnc32)[C@H](O)[C@@H]1O	0.81		
				< 0.0417	> 25	< 0.0417		5.1		Cc1nc2c(N)ncnc2n1[C@@H]1O[C@H](CN(C)C/C=C\CNC(=O)OC(C)(C)C)[C@H]2OC(C)(C)O[C@H]21	> 50		> 50
				> 1.5		> 1.5	40		40	CCOC(=O)NC/C=C\CN(C)C[C@H]1O[C@@H](n2c(C)nc3c(N)ncnc32)[C@H](O)[C@@H]1O			
				> 1.5	> 25	> 1.5				CCC(=O)NC/C=C\CN(C)C[C@H]1O[C@@H](n2cnc3c(N)ncnc32)[C@H](O)[C@@H]1O	25		19
				> 1.5	> 25	> 1.5				CC1(C)O[C@@H]2[C@H](O1)[C@@H](CN(C/C=C\CN)CCF)O[C@H]2n1cnc2c(N)ncnc21	> 50		> 50
